For one assay, the system named is Blood. The experiment in a line: Antiinflammatory activity in human whole blood assessed as inhibition of LPS-induced TNFalpha production at 10 uM treated for 30 mins followed by 5 hrs LPS challenge by ELISA-based WBCCS assay. Type of assay: functional. The method in brief:
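Human whole blood cells exposed to compound 30 min, then LPS-stimulated; supernatants collected after 5 h and TNF-α determined by ELISA; expressed as percent inhibition.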
On the technique in general: In an ELISA, binding on a coated surface is turned into a signal by an enzyme label.

For another assay, the system named is Mus musculus. The experiment in a line: Antiinflammatory activity in BALB/c mouse assessed as inhibition of LPS-induced TNFalpha production in plasma at 100 mg/kg, po by ELISA. The format is functional. A digest of the protocol: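 BALB/c mice dosed orally, vehicle 0.5% carboxymethylcellulose, rolipram as standard; LPS given 1 h later. Blood drawn 1.5 h after LPS; plasma TNF-α quantified by ELISA.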

Assay [1] concerns PBMC. The experiment in a line: Antiinflammatory activity in human PBMC assessed as inhibition of LPS-induced TNFalpha production treated for 30 mins followed by 5 hrs LPS challenge by ELISA assay. The format is functional, cell-based. A digest of the protocol:
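Human PBMC pre-treated with compound (0.03–100 µM) for 30 min, then LPS-stimulated 5 h; TNF-α measured. Controls: DMSO vehicle with LPS, unstimulated cells, rolipram standard. Mean ± S.E.M. of three experiments; IC50 from concentration–response.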

In assay [2] the test system is PBMC. The experiment in a line: Cytotoxicity against human PBMC by MTS assay. Type of assay: cell-based. A digest of the protocol:
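Viability of human PBMC determined by MTS across the concentrations tested in the LPS-stimulated TNF-α assay.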

Consider 28 molecules from ChEMBL document CHEMBL1777800, “Novel diarylheptanoids as inhibitors of TNF-α production” (Bioorg Med Chem Lett, 2011).

By inhibition is commonly meant the share of the control response that was lost under treatment. In general, IC50 refers to the midpoint of a concentration-inhibition curve. Usually inhibition in vivo stands for the drop in the measured response relative to a control, in per cent.

The source made the active and inactive calls. The calls are words filed in the database; no cut-off is given here.

On to `CN(C)c1ccc(CCC(=O)CC(O)CCc2cccnc2)cc1` (stereo not drawn), for which, in the assay with Blood, the inhibition at 10 µM stood at 0%. As for `COc1ccc(COc2ccc(CCC(=O)CC(O)CCc3cccnc3)cc2OC)cc1` (stereo not drawn), the inhibition at 10 µM in the assay on Blood stood at 2%. Regarding `COc1cc(/C=C/C(=O)CC(=O)/C=C/c2ccc(O)c(OC)c2)ccc1O` [CURCUMIN], the inhibition entry with Mus musculus is “inactive”. Also, the IC50 with PBMC [1] is 2.71 µM.

For `COc1cc(CCC(=O)CC(O)CCc2cccnc2)cc(OC)c1OC` (stereo not drawn), in the assay on Blood, the inhibition at 10 µM came out at 12%. Take `COc1cccc(CCC(=O)CC(O)CCc2cccnc2)c1OC` (stereo not drawn): the inhibition at 10 µM in the assay with Blood was 10%. Same read-out and setting: under `COc1ccc(CCC(=O)CC(O)CCc2cccnc2)c(OC)c1` (stereo not drawn) stands 22%; under `O=C(CCc1ccc2c(c1)OCO2)CC(O)CCc1cccnc1` (stereo not drawn), 41%.

For the molecule `COc1ccc(COc2cc(CCC(=O)CC(O)CCc3cccnc3)ccc2OC)cc1` (stereo not drawn), the values for the IC50 in the assay on PBMC [2] and in the assay with PBMC [1] (read-out: IC50) were above 100 µM and 5.7 µM, respectively. Moreover, the inhibition in vivo at 100 mg/kg in the assay on Mus musculus is 71%. Besides, the inhibition at 10 µM with Blood came to 44%.

For the molecule `COc1ccc(COc2ccc(CCC(=O)/C=C/CCc3cccnc3)cc2OC)cc1`, the results for the IC50 with PBMC [2] and in the assay on PBMC [1] (read-out: IC50) were above 100 µM and 24.1 µM, respectively. The inhibition in vivo at 100 mg/kg in the assay on Mus musculus was 75%. Moreover, the inhibition at 10 µM in the assay with Blood is 40%. For the molecule `COc1ccc(COc2cc(CCC(=O)/C=C/CCc3cccnc3)ccc2OC)cc1`, the inhibition at 10 µM with Blood turned out to be 19%. Take `COc1ccc(OC)c(CCC(=O)/C=C/CCc2cccnc2)c1`: the inhibition at 10 µM with Blood stood at 0%.

Turning to `O=C(CC(O)CCc1cccnc1)/C(=C\CCc1cccnc1)Cc1ccc(Cl)cc1` (stereo not drawn), the inhibition at 10 µM in the assay with Blood came out at 32%. With `COc1ccc(CCC(=O)/C=C/CCc2cccnc2)c(OC)c1`, the values for the IC50 in the assay on PBMC [2] and with PBMC [1] (read-out: IC50) were 38 µM and 2 µM, respectively. Besides, the inhibition in vivo at 100 mg/kg in the assay with Mus musculus was found to be 79%. Further, the inhibition at 10 µM in the assay with Blood turned out to be 56%. The inhibition entry in the assay with PBMC [1] was “Dose-dependent effect”. Consider `O=C(/C=C/CCc1cccnc1)CCc1ccccc1`, for which the inhibition at 10 µM in the assay on Blood was 0%. `N#Cc1ccc(CCC(=O)CC(O)CCc2cccnc2)cc1` (stereo not drawn): in the assay with Blood, the inhibition at 10 µM amounted to 35%. In the case of `COc1ccc(CCC(=O)/C=C/CCc2cccnc2)cc1OC`, the IC50 in the assay on PBMC [2] was determined as 80 µM; in the assay with PBMC [1] (read-out: IC50), 2.5 µM. Besides, the inhibition in vivo at 100 mg/kg in the assay on Mus musculus turned out to be 50%. In addition, the inhibition at 10 µM in the assay with Blood stood at 56%. Besides, in the assay with PBMC [1], the inhibition entry is “Dose-dependent effect”. Turning to `O=C(CCc1ccc(Cl)cc1)CC(O)CCc1cccnc1` (stereo not drawn), in the assay on Blood, the inhibition at 10 µM came out at 16%. For the molecule `Cc1cccc(CCC(=O)/C=C/CCc2cccnc2)c1`, in the assay on Blood, the inhibition at 10 µM was determined as 25%. As for `N#Cc1ccc(CCC(=O)/C=C/CCc2cccnc2)cc1`, the inhibition at 10 µM in the assay with Blood was 9%. Still for that read-out and setting: to `COc1ccc(CCC(=O)CC(O)CCc2cccnc2)cc1OC` (stereo not drawn) belongs 18%. On the same count and under the same terms, to `COc1cccc(CCC(=O)/C=C/CCc2cccnc2)c1OC` belongs 33%; to `CN(C)c1ccc(CCC(=O)/C=C/CCc2cccnc2)cc1`, 32%; to `COc1ccc(OC)c(CCC(=O)CC(O)CCc2cccnc2)c1` (stereo not drawn), 0%. Same read-out and setting: under `COc1cc(CCC(=O)/C=C/CCc2cccnc2)cc(OC)c1OC` stands 23%; under `O=C(/C=C/CCc1cccnc1)CCc1ccc(F)cc1`, 35%. Regarding `O=C(CCc1ccccc1)CC(O)CCc1cccnc1` (stereo not drawn), the inhibition at 10 µM in the assay with Blood is 3%. With `O=C(CCc1ccc(F)cc1)CC(O)CCc1cccnc1` (stereo not drawn), in the assay with Blood, the inhibition at 10 µM turned out to be 34%. On the same count and under the same terms, to `Cc1cccc(CCC(=O)CC(O)CCc2cccnc2)c1` (stereo not drawn) belongs 11%.
